Screening results as filed in PubChem.
Hits are enriched below; roughly 1.3% of the tested compounds scored in any of these assays.
RAD52 inh: RAD52 DNA annealing inhibitors, primary screen, biochemical, FRET, single point, set 2 | hit rate 0.46% among 360,000 | recombinant RAD52 DNA annealing, FRET fluorescence | DNA repair protein RAD52 homolog (Homo sapiens), P43351 | AID 651710, 2012 | inhibition, % at 18.7 µM;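 active means every replicate showing at least 50% inhibition; inconclusive means mean inhibition at least 50% but not in every replicate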
Target sequence (P43351 whole entry, looked up): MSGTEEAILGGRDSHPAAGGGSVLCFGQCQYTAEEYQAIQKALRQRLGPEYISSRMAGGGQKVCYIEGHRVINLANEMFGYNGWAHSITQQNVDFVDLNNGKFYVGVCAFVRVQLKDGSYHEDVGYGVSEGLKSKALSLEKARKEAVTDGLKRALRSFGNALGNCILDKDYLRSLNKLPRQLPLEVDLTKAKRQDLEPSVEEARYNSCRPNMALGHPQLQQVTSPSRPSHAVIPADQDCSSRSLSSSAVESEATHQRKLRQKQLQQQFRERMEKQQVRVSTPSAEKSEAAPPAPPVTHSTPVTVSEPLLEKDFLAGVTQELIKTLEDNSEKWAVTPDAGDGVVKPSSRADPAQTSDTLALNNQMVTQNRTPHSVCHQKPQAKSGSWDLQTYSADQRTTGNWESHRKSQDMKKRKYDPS
FN deposit inh: inhibitors of fibronectin matrix deposition, primary screen, AH1F cells, Alexa488-fibronectin fluorescence, plate reader | AH1F fibroblasts, overnight | inhibition, % at 12.6 µM | hit rate 0.086% among 350,000 | AID 743247, 2014;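 active means mean inhibition across replicates of 30% or more, regardless of how many single replicates reach that level; inconclusive means mean under 30% yet at least half of replicates reach 30%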;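 further: positive control wells lacked labelled fibronectin entirely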
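test system = AH1F fibroblasts assembling fluorescent fibronectin matrix | quantity = 10000 AH1F cells per well | buffer or medium = DMEM plus 2% serum, read in PBS | doses = single dose, pinned | incubation = 1 h cell attachment, overnight exposure to compound and label | detection = fluorescence at 485 nm excitation, 525 nm emission | read-out basis = inhibition from reduced deposited-fibronectin fluorescence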
PAX8 reporter: inhibitors of PAX8-driven TPO luciferase reporter, primary screen, RMG-I cells, single concentration; hit rate 1.2% among 360,000; AID 652154, 2013; inhibition, % at 12.6 µM; SteadyGlo, 24 h;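 active means mean replicate inhibition at least 60% with every replicate also reaching 60%; inconclusive means only one of the two criteria is met; inactive means mean below 60% and not all replicates reaching 60%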;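 further: luciferase light reporting Pax8 driven TPO promoter activity; plate controls were median of neutral control wells for no effect and mitoxantrone controls for full effect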
RAD54 inh: inhibitors of human RAD54 branch migration, primary screen, biochemical, fluorescence, single point; RAD54 Holliday junction branch migration, FAM/BHQ fluorescence; hit rate 0.14% among 360,000; DNA repair and recombination protein RAD54-like (Homo sapiens), Q92698; inhibition, % at 10.4 µM; AID 602329, 2012;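 active means mean normalized replicate activity at least 40 and at least half of replicates scoring 40 or more; inconclusive means only one of the two criteria met; inactive means mean below 40 and under half of replicates reaching 40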;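 further: 0% = median of neutral control wells and 100% = median of positive control wells; inhibitors cause a drop in the FAM fluorescence signal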
DNA binding: DNA binding of candidate compounds, dose response, artefact control for RAD54 inhibitor project, biochemical, fluorescence polarization, cherry-pick; Acridine orange-DNA displacement, 20 min; shares compounds with RAD54 inh; hit rate 8% among 460; AC50, µM (series often up to 35 µM), for inactives: top-dose activity change, negative = DNA binding;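 active means signal drop giving an AC50 within twice the top valid tested concentration of each sample, actives reach about 35 µM in these data; inactive means activity opposite to expected, plus the rest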;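 further: polarization loss reports compound binding to salmon sperm DNA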
* = called active by the depositor; i = inactive; ? = inconclusive; / = no result given.

SMILES	RAD52 inh	FN deposit inh	PAX8 reporter	RAD54 inh	DNA binding
O=C(Nc1cccc([N+](=O)[O-])c1)c1cc(S(=O)(=O)N2CCOCC2)cs1	-2	7	-6	57*	-9%
C[C@@H](O)C#Cc1ccc2c(c1)O[C@H](CN(C)Cc1ccc(-c3ccccc3)cc1)[C@@H](C)CN([C@@H](C)CO)S2(=O)=O	-3	/	103*	-16	/
COc1ccccc1CNC(=O)c1cccs1	/	/	-17	63*	11%
CC(C)Cc1nc2oc3c(NCc4cccnc4)ncnc3c2c2c1CCC2	-8	8	/	-5	/
O=C(CCc1ccccc1)NC(=S)Nc1cccc(C(=O)O)c1	-3	-4	-78	3	/
CCC(=O)Nc1ccc2c(c1)C(=O)N(C)[C@@H]1CC[C@H](CC(=O)NCC3CCCCC3)O[C@@H]1CO2	7	2	21	3	/
CCOC(=O)c1cnc2c(CC)cccc2c1NCCCN1CCOCC1	32	2	9	?	10%
Cc1cccc2cc3c(N)c(C#N)sc3nc12	/	-18	/	71*	2%
CC[C@]12c3[nH]c4cc(CCC(=O)N(C)C)ccc4c3CCN1C(=O)[C@@H](CC(=O)NCc1ccc(OC)c(OC)c1)C[C@@H]2C(=O)N1CCN(C(=O)C2CC2)CC1	3	/	-13	-3	/
COc1ccccc1CN1CC[C@@H]2[C@H]1c1cc(C#Cc3ccccc3)ccc1N[C@@H]2CO	-17	11	13	5	/
COc1ccc(CN2C[C@H](C)[C@@H](OC)CN(C)C(=O)c3ccc(NC(=O)c4nc5ccccc5s4)cc3OC[C@H]2C)cc1	-13	3	60	-5	/
Fc1cccc(F)c1CSc1nc2ccccc2[nH]1	/	6	/	-6	/
Cc1cccc(/C=C2/Sc3ccc(C(=O)NCCN4CCCC4)cc3NC2=O)c1	46	3	11	/	/
O=C(Nc1ccc(N2CCOCC2)cc1N1CCOCC1)c1ccc([N+](=O)[O-])cc1Cl	3	1	3	3	/
COc1cccc(C#Cc2ccc3c(c2)O[C@H](CN(C)C(=O)c2ccccn2)[C@@H](C)CN([C@H](C)CO)S3(=O)=O)c1	/	11	32	-1	/
CCN(CC)CCNC(=O)c1cc2cc3ccc(OC)cc3nc2o1	19	3	-40	50*	-24%
O=C(Nc1ccc(Oc2ccccc2)nc1)C1CCCCN1Cc1ccc(O)cc1 (centres undefined)	-9	6	-14	-5	/
Nc1ccc(-c2nc3c(ccc4ccccc43)[nH]2)cc1	-14	-4	-20	50*	-5%
CC(=O)N1CCN(CCS(=O)(=O)c2ccc(Br)cc2)CC1	-5	3	1	-13	/
CCCOc1ccc(Br)cc1/C=N/NC(=O)c1cc(OC)c(OC)c(OC)c1	/	1	14	/	/
Cc1cccc(C2(c3cccc(C)c3)CC2C(=O)NCC2CCCO2)c1 (centres undefined)	-8	0	10	1	/
COc1cccc(OC)c1C(=O)NCCc1ccccc1	-1	6	2	/	/
CCN1CCN(CCCNC(=O)c2cc3c(=O)oc4ccc(C)cc4c3s2)CC1	21	9	-18	53*	-23%
COc1cccc(-c2nc(N3CCN(Cc4ccccc4)CC3)c3ccccc3n2)c1O	-13	3	8	64*	-1%
O=C(Nc1cccc(Br)c1)c1cc(S(=O)(=O)N2CCOCC2)cs1	-2	4	/	52*	5%
SMILES	RAD52 inh	FN deposit inh	PAX8 reporter	RAD54 inh	DNA binding
CN(C)CCN(C(=O)c1ccc2c(c1)OCCO2)c1nc2c(Cl)cccc2s1	27	-1	-18	51*	-5%
Cc1nn(C)c(C)c1S(=O)(=O)N1CCC(C(=O)NCCC2=CCCCC2)CC1	-13	4	4	4	/
Cc1noc(C)c1NC(=O)N(C)C[C@H]1Oc2ccc(NC(=O)CCN3CCOCC3)cc2C(=O)N([C@H](C)CO)C[C@@H]1C	7	1	-16	-1	/
NC(=S)NCc1cccnc1	11	-10	-7	4	/
NNC(=O)c1oc2nc(-c3cccs3)cc(-c3ccco3)c2c1N	-10	2	7	?	-3%
O=C(NCCO)c1cc2c([nH]c3ccccc32)c(-c2ccccc2)n1	-8	/	28	-18	/
Cc1c(C)n(C(=O)CN2CCC(C(N)=O)CC2)c2ccccc12	/	/	/	5	/
C[C@@H]1CN([C@H](C)CO)C(=O)c2cc(NC(=O)CCC(F)(F)F)ccc2O[C@@H](C)CCCCO[C@H]1CN(C)Cc1ccc(C(F)(F)F)cc1	-20	/	-7	1	/
COC(=O)c1c(NC(=O)c2ccc([N+](=O)[O-])o2)sc2c1CCN(C(C)C)C2	-12	1	/	68*	9%
C[C@@H]1CN([C@H](C)CO)C(=O)Cc2cc(NC(=O)C3CC3)ccc2O[C@H]1CN(C)C(=O)Nc1ccccc1	3	/	5	-7	/
CCN(CC)S(=O)(=O)c1ccc(Cl)c(C(=O)Nc2nnc(C)s2)c1	/	0	/	?	-8%
COCCNC(=O)C[C@@H]1CC[C@H]2[C@@H](COC[C@H](O)CN2S(=O)(=O)c2ccccc2C)O1	19	-5	-15	-7	/
O=C(Nc1ccc(C2=NCCN2)cc1)c1ccc(C(=O)Nc2ccc(C3=NCCN3)cc2)c(Cl)c1	73*	-6	2	?	-6%
C[C@@H]1CCCCO[C@H](CN(C)CC2CCCCC2)[C@H](C)CN([C@H](C)CO)C(=O)c2cc(NS(=O)(=O)c3ccc(Cl)cc3)ccc2O1	/	/	95*	21	/
COc1cccc(C(=O)NCCN2CCOCC2)c1	1	/	/	/	/
COc1ccc(-c2nc(C#N)c(NCCN(C)C)o2)cc1	4	6	-9	4	/
CN(C)CCOc1nc(-c2ccccc2)nc2c1oc1ccccc12	/	/	/	81*	i
COc1ccc(-c2c[n+](CC(=O)OC3CC(C)CCC3C(C)C)c3n2CCC3)cc1 (centres undefined)	44	-5	91*	20	/
Cc1ccc2oc(=O)c3cc(C(=O)NCCCN4C(C)CCCC4C)sc3c2c1 (centres undefined)	-42	2	-24	54*	-18%
CC1Cc2ccccc2N1C(=O)CSc1ncc(-c2ccc(F)cc2)n1C (centres undefined)	-8	3	-127	9	/
NC(=O)[C@H]1[C@@H]2C(=O)O[C@@H](c3ccccc3)[C@@H](c3ccccc3)N2[C@@H](c2ccccc2OCCO)[C@]12C(=O)Nc1ccccc12	28	/	?	-3	/
O=C(NC1CC1)c1cc(OCC(F)(F)F)ccc1OCC(F)(F)F	3	3	2	/	/
CN(C)CCCNC(=O)C[C@H]1C[C@H](C(=O)N2CCCCC2)[C@@]2(C)c3[nH]c4cc(-c5ccco5)ccc4c3CCN2C1=O	30	8	-3	12	/
CCN(CC)CCSc1nnc2c3cc(C)ccc3n(Cc3ccccc3)c2n1	35	-2	8	?	2%
COc1ccccc1Nc1nc(NCC2CCCO2)c2ccccc2n1 (centres undefined)	-2	-2	-7	67*	-10%
CC(=O)Nc1ccc2cc3ccc(NC(C)=O)cc3nc2c1	-101	-18	-79	51*	4%
COC(=O)C1=C(C)N(Cc2ccc(C(F)(F)F)cc2)C(=NCc2ccc(OC)cc2)NC1c1cccc(Cl)c1 (centres undefined)	-16	7	15	/	/
Cc1ccc(C(C)C)cc1S(=O)(=O)Nc1ccncc1	-21	-6	-6	/	/
CCCCN(C)CCNC(=O)c1cc2cc3ccc(OC)cc3nc2o1	7	1	-16	53*	-20%
